Reference: ChEMBL document CHEMBL1122744, “2-Chloroethyl (methylsulfonyl)methanesulfonate and related (methylsulfonyl)methanesulfonates. Antineoplastic activity in vivo” (J Med Chem, 1984)

Columns and labels:
[1] = Median survival time of the untreated control groups, in which there are no 30-day survivors at dose 50 mg/kg in exp1; format: functional
[2] = Ratio of median survival times for non-survivors at dose 25 mg/kg in exp1; format: functional
Mus musculus [3] = assay: Ratio of number of 30-day survivors to the total treated mice at dose 100 mg/kg in exp2*-toxic; 1/6; format: ADME, organism-based; set-up: dose 100 mg/kg; settings: in vivo, 720 h
Mus musculus [4] = assay: Change in weight by day 5, obtained by subtracting treated groups of animals minus control groups of animals at dose 25 mg/kg in exp1.; format: functional
How it was run: (§1)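 Mice were inoculated ip with 10^6 P388 leukemia cells on day 0, when treated and control mice weighed 19–22 g. Treatment was given ip once daily on days 1–5, within about 5 min of preparing the solution or suspension. Groups of six (occasionally five) were treated, with 30 untreated inoculated mice as controls. The day-5 weight change is the mean treated change minus the mean control change.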

[5] = Median survival time of the treated control groups, in which there are no 30-day survivors at dose 50 mg/kg in exp1; format: functional
[6] = Ratio of median survival times for non-survivors at dose 12 mg/kg in exp2; format: functional
How it was run: (§2)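 Mice were inoculated ip with 10^6 P388 leukemia cells on day 0. Groups of six (occasionally five) were dosed ip qd on days 1–5 with fresh suspensions; 30 mice served as untreated controls. Deaths were recorded daily up to day 60. T/C% compares the median survival of treated non-survivors (<60 days) with the control median. Medians used grouped data when there were no 30-day survivors, otherwise ungrouped data. t = toxic.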

Mus musculus [7] = assay: Change in weight by day 5, obtained by subtracting treated groups of animals minus control groups of animals at dose 100 mg/kg in exp1.; format: functional; how it was run: as §1
Mus musculus [8] = assay: Median survival time of the untreated control groups, in which there are no 30-day survivors at dose 25 mg/kg in exp1; format: functional
Mus musculus [9] = assay: Median survival time of the treated control groups, in which there are no 30-day survivors at dose 25 mg/kg in exp2; format: functional
Mus musculus [10] = assay: Mortality by day 5 expressed as number of mice died to the total treated at dose 100 mg/kg in exp2; 2/6; format: ADME, organism-based; set-up: dose 100 mg/kg; settings: in vivo
Mus musculus [11] = assay: Mortality by day 5 expressed as number of mice died to the total treated at dose 12 mg/kg in exp2; 0/6; format: ADME, organism-based; set-up: dose 12 mg/kg; settings: in vivo
Mus musculus [12] = assay: Change in weight by day 5, obtained by subtracting treated groups of animals minus control groups of animals at dose 50 mg/kg in exp1.; format: functional; how it was run: as §1
Mus musculus [13] = assay: Mortality by day 5 expressed as number of mice died to the total treated at dose 25 mg/kg in exp2; 0/6; format: ADME, organism-based; set-up: dose 25 mg/kg; settings: in vivo
Mus musculus [14] = assay: Median survival time of the treated control groups, in which there are no 30-day survivors at dose 12 mg/kg in exp2; format: functional
[15] = Median survival time of the untreated control groups, in which there are no 30-day survivors at dose 25 mg/kg in exp2; format: functional
Mus musculus [16] = assay: Median survival time of the treated control groups, in which there are no 30-day survivors at dose 25 mg/kg in exp1; format: functional
[17] = Ratio of median survival times for non-survivors at dose 200 mg/kg in exp1; t= toxic; format: ADME, organism-based; set-up: dose 200 mg/kg; settings: in vivo; how it was run: as §2
[18] = Ratio of median survival times for non-survivors at dose 100 mg/kg in exp1; format: functional; set-up: unit: %; how it was run: as §2
Mus musculus [19] = assay: Change in weight by day 5, obtained by subtracting treated groups of animals minus control groups of animals at dose 100 mg/kg in exp2*-mortality was 5/6 by day 7; format: functional
How it was run: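 Mice were inoculated ip with 10^6 P388 leukemia cells on day 0 and weighed 19–22 g that day. Compound was given ip once daily on days 1–5, within about 5 min of preparing the solution or suspension, to groups of six (occasionally five). Thirty inoculated untreated mice served as controls. The value is the average weight change of treated mice minus that of controls on day 5.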

[20] = Ratio of number of 60-day survivors to the total treated mice at dose 100 mg/kg in exp1; 0/6; format: functional
Mus musculus [21] = assay: Mortality by day 5 expressed as number of mice died to the total treated at dose 25 mg/kg in exp1; 0/6; format: ADME, organism-based; set-up: dose 25 mg/kg; settings: in vivo
[22] = Ratio of median survival times for non-survivors at dose 100 mg/kg in exp2; format: functional; how it was run: as §2
Mus musculus [23] = assay: Mortality by day 5 expressed as number of mice died to the total treated at dose 50 mg/kg in exp1; 0/6; format: ADME, organism-based; set-up: dose 50 mg/kg; settings: in vivo
Mus musculus [24] = assay: Change in weight by day 5, obtained by subtracting treated groups of animals minus control groups of animals at dose 25 mg/kg in exp2; format: functional; how it was run: as §1
Mus musculus [25] = assay: Median survival time of the untreated control groups, in which there are no 30-day survivors at dose 100 mg/kg in exp2; format: functional
[26] = Ratio of number of 60-day survivors to the total treated mice at dose 100 mg/kg in exp2; 0/6; format: functional
Mus musculus [27] = assay: Median survival time of the treated control groups, in which there are no 30-day survivors at dose 100 mg/kg in exp1; format: functional
Mus musculus [28] = assay: Mortality by day 5 expressed as number of mice died to the total treated at dose 50 mg/kg in exp2; 0/6; format: ADME, organism-based; set-up: dose 50 mg/kg; settings: in vivo
Mus musculus [29] = assay: Mortality by day 5 expressed as number of mice died to the total treated at dose 200 mg/kg in exp1; 5/6; format: ADME, organism-based; set-up: dose 200 mg/kg; settings: in vivo
Mus musculus [30] = assay: Mortality by day 5 expressed as number of mice died to the total treated at dose 100 mg/kg in exp1; 0/6; format: ADME, organism-based; set-up: dose 100 mg/kg; settings: in vivo
Mus musculus [31] = assay: Change in weight by day 5, obtained by subtracting treated groups of animals minus control groups of animals at dose 12 mg/kg in exp2; format: functional; how it was run: as §1
[32] = Ratio of median survival times for non-survivors at dose 50 mg/kg in exp1; format: functional; set-up: unit: %; how it was run: as §2
Mus musculus [33] = assay: Change in weight by day 5, obtained by subtracting treated groups of animals minus control groups of animals at dose 200 mg/kg in exp1.; format: functional; how it was run: as §1
[34] = Ratio of median survival times for non-survivors at dose 25 mg/kg in exp2; format: functional; how it was run: as §2
Mus musculus [35] = assay: Median survival time of the untreated control groups, in which there are no 30-day survivors at dose 100 mg/kg in exp1; format: functional
[36] = Median survival time of the treated control groups, in which there are no 30-day survivors at dose 50 mg/kg in exp2; format: functional
Mus musculus [37] = assay: Change in weight by day 5, obtained by subtracting treated groups of animals minus control groups of animals at dose 50 mg/kg in exp2; format: functional; how it was run: as §1
Mus musculus [38] = assay: Median survival time of the untreated control groups, in which there are no 30-day survivors at dose 12 mg/kg in exp2; format: functional
Mus musculus [39] = assay: Median survival time of the untreated control groups, in which there are no 30-day survivors at dose 200 mg/kg in exp1; format: functional
Mus musculus [40] = assay: Median survival time of the treated control groups, in which there are no 30-day survivors at dose 100 mg/kg in exp2; format: functional
Mus musculus [41] = assay: Ratio of median survival times for non-survivors at dose 50 mg/kg in exp2; format: functional; how it was run: as §2
[42] = Ratio of number of 30-day survivors to the total treated mice at dose 100 mg/kg in exp1; 1/6; format: functional

`CS(=O)(=O)CS(=O)(=O)OCCBr` showed a Median survival time [1] of 10.5, a Ratio [2] of 136 and a Ratio (Mus musculus [3]) of 1. It also gave a Change in weight (Mus musculus [4]) of -0.8, a Median survival time [5] of 16.7 and a Ratio [6] of 98. The Change in weight (Mus musculus [7]) was -2.9, the Median survival time (Mus musculus [8]) was 10.5 and the Median survival time (Mus musculus [9]) was 16. For the same compound, the Mortality (Mus musculus [10]) was 2, the Mortality (Mus musculus [11]) was 0 and the Change in weight (Mus musculus [12]) was -2.1. For the same compound, the Mortality (Mus musculus [13]) was 0, the Median survival time (Mus musculus [14]) was 12.8 and the Median survival time [15] was 13. The Median survival time (Mus musculus [16]) was 14.3, the Ratio [17] was “Toxic” and the Ratio [18] was 224. For the same compound, the Change in weight (Mus musculus [19]) was -4.7, the Ratio [20] was 0 and the Mortality (Mus musculus [21]) was 0. It also gave a Ratio [22] of 54, a Mortality (Mus musculus [23]) of 0 and a Change in weight (Mus musculus [24]) of -1.5. For the same compound, the Median survival time (Mus musculus [25]) was 13, the Ratio [26] was 0 and the Median survival time (Mus musculus [27]) was 23.5. The Mortality (Mus musculus [28]) was 0, the Mortality (Mus musculus [29]) was 5 and the Mortality (Mus musculus [30]) was 0. The Change in weight (Mus musculus [31]) was 0.3, the Ratio [32] was 159 and the Change in weight (Mus musculus [33]) was -5.4. For the same compound, the Ratio [34] was 123, the Median survival time (Mus musculus [35]) was 10.5 and the Median survival time [36] was 18. For the same compound, the Change in weight (Mus musculus [37]) was -1.8, the Median survival time (Mus musculus [38]) was 13 and the Median survival time (Mus musculus [39]) was 10.5. For the same compound, the Median survival time (Mus musculus [40]) was 7, the Ratio (Mus musculus [41]) was 138 and the Ratio [42] was 1.
